pIC50: −log10 of the molar value.
Target: T1, Protein kinase C beta type (Homo sapiens, UniProt P05771)
Assay: Evaluated against recombinant human Protein kinase C beta 1
Summary of the method: (§1)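 Recombinant human PKC isozymes expressed in SF9 cells via baculovirus, partly purified (50–90%). 32P transfer from 30 μM [32P]ATP to 200 μg/mL histone IIIS in 20 mM Hepes pH 7.5, 10 mM MgCl2, EGTA, CaCl2, phosphatidylserine, and diacylglycerol at the isozyme-dependent level giving half-maximal activation. 10 min at 30 °C, TCA stop, filter counting. No-lipid background subtracted.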

T1 sequence (P05771 whole entry): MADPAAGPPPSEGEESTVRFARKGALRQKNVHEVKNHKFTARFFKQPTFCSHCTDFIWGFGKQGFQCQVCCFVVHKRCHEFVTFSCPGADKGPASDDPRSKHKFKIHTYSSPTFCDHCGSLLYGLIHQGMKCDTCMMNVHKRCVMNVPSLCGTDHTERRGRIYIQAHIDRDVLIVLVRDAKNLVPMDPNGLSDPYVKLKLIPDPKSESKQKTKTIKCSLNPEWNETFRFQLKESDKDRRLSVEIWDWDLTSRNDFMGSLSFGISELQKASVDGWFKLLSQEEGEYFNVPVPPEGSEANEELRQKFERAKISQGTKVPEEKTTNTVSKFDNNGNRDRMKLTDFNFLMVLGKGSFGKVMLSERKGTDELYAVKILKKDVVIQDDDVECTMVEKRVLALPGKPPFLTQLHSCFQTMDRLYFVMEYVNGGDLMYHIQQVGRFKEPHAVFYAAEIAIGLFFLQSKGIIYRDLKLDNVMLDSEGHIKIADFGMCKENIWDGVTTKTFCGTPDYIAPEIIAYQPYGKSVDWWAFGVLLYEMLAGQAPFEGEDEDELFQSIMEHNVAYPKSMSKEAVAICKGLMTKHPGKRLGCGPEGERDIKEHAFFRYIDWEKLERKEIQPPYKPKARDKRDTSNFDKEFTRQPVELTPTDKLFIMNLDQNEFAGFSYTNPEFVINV

SMILES | pIC50
O=C(OCC(NS(=O)(=O)c1ccccc1)c1ccc(O)cc1)c1cc(O)c(C(=O)c2c(O)cccc2C(=O)O)c(O)c1 (stereo unspecified) | 4.96
CS(=O)(=O)NC(COC(=O)c1cc(O)c(C(=O)c2c(O)cccc2C(=O)O)c(O)c1)Cc1ccc(O)cc1 (stereo unspecified) | 6.66
O=C(NC1CCCC1OC(=O)c1cc(O)c(C(=O)c2c(O)cccc2C(=O)O)c(O)c1)c1ccc(O)cc1 (stereo unspecified) | 7.40
COC(=O)c1cccc(O)c1C(=O)c1c(O)cc(C(=O)OC2CNCC2Cc2ccc(O)cc2)cc1O (stereo unspecified) | 6.96

Results, then the molecule that gave them:

pIC50 | SMILES
7.15 | Cc1ccc(S(=O)(=O)N2CCC[C@@H](OC(=O)c3cc(O)c(C(=O)c4c(O)cccc4C(=O)O)c(O)c3)[C@H](NC(=O)c3ccc(O)cc3)C2)cc1
7.52 | O=C(OC[C@@H](Cc1ccc(O)cc1)NS(=O)(=O)c1ccccc1)c1cc(O)c(C(=O)c2c(O)cccc2C(=O)O)c(O)c1

Target: T1, Protein kinase C beta type
Assay: Evaluated against recombinant human Protein kinase C beta 2
Summary of the method: as §1

SMILES | pIC50
O=C(NC(COC(=O)c1cc(O)c(C(=O)c2c(O)cccc2C(=O)O)c(O)c1)Cc1ccc(O)cc1)c1ccccc1 (stereo unspecified) | 5.55
O=C(OCC(NS(=O)(=O)c1ccccc1)c1ccc(O)cc1)c1cc(O)c(C(=O)c2c(O)cccc2C(=O)O)c(O)c1 (stereo unspecified) | 5.55
CS(=O)(=O)NC(COC(=O)c1cc(O)c(C(=O)c2c(O)cccc2C(=O)O)c(O)c1)Cc1ccc(O)cc1 (stereo unspecified) | 6.37
O=C(NC1CCCC1OC(=O)c1cc(O)c(C(=O)c2c(O)cccc2C(=O)O)c(O)c1)c1ccc(O)cc1 (stereo unspecified) | 7.30
COC(=O)c1cccc(O)c1C(=O)c1c(O)cc(C(=O)OC2CNCC2Cc2ccc(O)cc2)cc1O (stereo unspecified) | 6.60

Stronger by pIC50, values ahead:

pIC50 | SMILES
7.70 | Cc1ccc(S(=O)(=O)N2CCC[C@@H](OC(=O)c3cc(O)c(C(=O)c4c(O)cccc4C(=O)O)c(O)c3)[C@H](NC(=O)c3ccc(O)cc3)C2)cc1
8.15 | O=C(OC[C@@H](Cc1ccc(O)cc1)NS(=O)(=O)c1ccccc1)c1cc(O)c(C(=O)c2c(O)cccc2C(=O)O)c(O)c1

Target: Protein kinase C gamma type (Homo sapiens, UniProt P05129)
Assay: Evaluated against recombinant human Protein kinase C gamma
Summary of the method: as §1

SMILES | pIC50
O=C(OCC(NS(=O)(=O)c1ccccc1)c1ccc(O)cc1)c1cc(O)c(C(=O)c2c(O)cccc2C(=O)O)c(O)c1 (stereo unspecified) | 5.32
CS(=O)(=O)NC(COC(=O)c1cc(O)c(C(=O)c2c(O)cccc2C(=O)O)c(O)c1)Cc1ccc(O)cc1 (stereo unspecified) | 5.30
O=C(NC1CCCC1OC(=O)c1cc(O)c(C(=O)c2c(O)cccc2C(=O)O)c(O)c1)c1ccc(O)cc1 (stereo unspecified) | 8.00
COC(=O)c1cccc(O)c1C(=O)c1c(O)cc(C(=O)OC2CNCC2Cc2ccc(O)cc2)cc1O (stereo unspecified) | 6.42

The next lines start with the values.

pIC50 | SMILES
5.46 | Cc1ccc(S(=O)(=O)N2CCC[C@@H](OC(=O)c3cc(O)c(C(=O)c4c(O)cccc4C(=O)O)c(O)c3)[C@H](NC(=O)c3ccc(O)cc3)C2)cc1
6.33 | O=C(OC[C@@H](Cc1ccc(O)cc1)NS(=O)(=O)c1ccccc1)c1cc(O)c(C(=O)c2c(O)cccc2C(=O)O)c(O)c1

Target: Protein kinase C delta type (Homo sapiens, UniProt Q05655)
Assay: Evaluated against recombinant human Protein kinase C delta
Summary of the method: as §1

Protein kinase C delta type, sequence (Q05655 whole entry): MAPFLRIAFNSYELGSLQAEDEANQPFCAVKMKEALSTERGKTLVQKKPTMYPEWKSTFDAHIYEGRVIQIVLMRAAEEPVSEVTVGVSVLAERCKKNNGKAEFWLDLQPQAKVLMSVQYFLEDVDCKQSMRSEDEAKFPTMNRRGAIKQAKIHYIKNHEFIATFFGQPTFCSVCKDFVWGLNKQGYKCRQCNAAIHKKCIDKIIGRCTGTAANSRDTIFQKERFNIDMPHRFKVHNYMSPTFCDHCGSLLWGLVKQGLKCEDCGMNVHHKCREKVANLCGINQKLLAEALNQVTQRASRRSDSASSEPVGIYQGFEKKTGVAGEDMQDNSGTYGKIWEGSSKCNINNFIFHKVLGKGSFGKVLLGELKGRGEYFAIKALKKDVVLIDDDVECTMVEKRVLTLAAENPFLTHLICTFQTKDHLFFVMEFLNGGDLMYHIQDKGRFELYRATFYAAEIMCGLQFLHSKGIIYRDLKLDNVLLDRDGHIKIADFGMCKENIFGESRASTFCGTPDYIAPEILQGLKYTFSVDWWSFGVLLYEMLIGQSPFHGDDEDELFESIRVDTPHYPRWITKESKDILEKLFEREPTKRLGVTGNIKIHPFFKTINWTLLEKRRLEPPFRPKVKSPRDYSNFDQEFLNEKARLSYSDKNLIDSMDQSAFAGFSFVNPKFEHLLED

SMILES | pIC50
O=C(NC(COC(=O)c1cc(O)c(C(=O)c2c(O)cccc2C(=O)O)c(O)c1)Cc1ccc(O)cc1)c1ccccc1 (stereo unspecified) | 4.66
O=C(OCC(NS(=O)(=O)c1ccccc1)c1ccc(O)cc1)c1cc(O)c(C(=O)c2c(O)cccc2C(=O)O)c(O)c1 (stereo unspecified) | 5.72
CS(=O)(=O)NC(COC(=O)c1cc(O)c(C(=O)c2c(O)cccc2C(=O)O)c(O)c1)Cc1ccc(O)cc1 (stereo unspecified) | 6.39
O=C(NC1CCCC1OC(=O)c1cc(O)c(C(=O)c2c(O)cccc2C(=O)O)c(O)c1)c1ccc(O)cc1 (stereo unspecified) | 9.05
COC(=O)c1cccc(O)c1C(=O)c1c(O)cc(C(=O)OC2CNCC2Cc2ccc(O)cc2)cc1O (stereo unspecified) | 7.00

Now from value to molecule:

pIC50 | SMILES
5.38 | Cc1ccc(S(=O)(=O)N2CCC[C@@H](OC(=O)c3cc(O)c(C(=O)c4c(O)cccc4C(=O)O)c(O)c3)[C@H](NC(=O)c3ccc(O)cc3)C2)cc1
8.52 | O=C(OC[C@@H](Cc1ccc(O)cc1)NS(=O)(=O)c1ccccc1)c1cc(O)c(C(=O)c2c(O)cccc2C(=O)O)c(O)c1

Target: Protein kinase C alpha type (Homo sapiens, UniProt P17252)
Assay: Evaluated against recombinant human Protein kinase C alpha
Summary of the method: as §1

SMILES | pIC50
O=C(NC(COC(=O)c1cc(O)c(C(=O)c2c(O)cccc2C(=O)O)c(O)c1)Cc1ccc(O)cc1)c1ccccc1 (stereo unspecified) | 4.35
O=C(OCC(NS(=O)(=O)c1ccccc1)c1ccc(O)cc1)c1cc(O)c(C(=O)c2c(O)cccc2C(=O)O)c(O)c1 (stereo unspecified) | < 4.30
CS(=O)(=O)NC(COC(=O)c1cc(O)c(C(=O)c2c(O)cccc2C(=O)O)c(O)c1)Cc1ccc(O)cc1 (stereo unspecified) | 4.64
O=C(NC1CCCC1OC(=O)c1cc(O)c(C(=O)c2c(O)cccc2C(=O)O)c(O)c1)c1ccc(O)cc1 (stereo unspecified) | 7.40
COC(=O)c1cccc(O)c1C(=O)c1c(O)cc(C(=O)OC2CNCC2Cc2ccc(O)cc2)cc1O (stereo unspecified) | 5.66

Next, values leading:

pIC50 | SMILES
5.21 | Cc1ccc(S(=O)(=O)N2CCC[C@@H](OC(=O)c3cc(O)c(C(=O)c4c(O)cccc4C(=O)O)c(O)c3)[C@H](NC(=O)c3ccc(O)cc3)C2)cc1
6.68 | O=C(OC[C@@H](Cc1ccc(O)cc1)NS(=O)(=O)c1ccccc1)c1cc(O)c(C(=O)c2c(O)cccc2C(=O)O)c(O)c1

Target: T2, Protein kinase C epsilon type (Homo sapiens, UniProt Q02156)
T2 sequence (Q02156 whole entry): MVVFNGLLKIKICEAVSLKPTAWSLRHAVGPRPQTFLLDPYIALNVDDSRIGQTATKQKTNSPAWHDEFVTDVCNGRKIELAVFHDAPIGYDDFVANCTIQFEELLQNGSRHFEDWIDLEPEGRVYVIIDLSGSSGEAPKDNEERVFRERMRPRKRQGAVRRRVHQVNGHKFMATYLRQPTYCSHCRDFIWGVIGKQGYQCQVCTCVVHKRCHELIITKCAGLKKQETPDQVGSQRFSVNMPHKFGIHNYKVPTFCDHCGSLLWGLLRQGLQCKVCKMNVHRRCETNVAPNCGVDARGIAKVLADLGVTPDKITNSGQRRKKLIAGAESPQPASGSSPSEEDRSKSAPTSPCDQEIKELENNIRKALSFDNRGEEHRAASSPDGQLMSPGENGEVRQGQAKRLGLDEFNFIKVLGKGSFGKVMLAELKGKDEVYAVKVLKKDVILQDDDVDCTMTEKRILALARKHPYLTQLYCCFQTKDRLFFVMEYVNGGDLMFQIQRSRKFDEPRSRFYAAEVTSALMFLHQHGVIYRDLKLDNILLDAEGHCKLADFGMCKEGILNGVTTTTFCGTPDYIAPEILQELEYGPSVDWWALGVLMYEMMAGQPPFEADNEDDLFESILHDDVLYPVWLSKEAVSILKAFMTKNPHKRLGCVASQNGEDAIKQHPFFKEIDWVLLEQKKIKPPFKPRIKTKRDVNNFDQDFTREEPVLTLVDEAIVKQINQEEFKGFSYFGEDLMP
Assay: Evaluated against recombinant human Protein kinase C epsilon
Summary of the method: as §1

SMILES | pIC50
O=C(NC(COC(=O)c1cc(O)c(C(=O)c2c(O)cccc2C(=O)O)c(O)c1)Cc1ccc(O)cc1)c1ccccc1 (stereo unspecified) | < 4.30
O=C(OCC(NS(=O)(=O)c1ccccc1)c1ccc(O)cc1)c1cc(O)c(C(=O)c2c(O)cccc2C(=O)O)c(O)c1 (stereo unspecified) | < 4.30
CS(=O)(=O)NC(COC(=O)c1cc(O)c(C(=O)c2c(O)cccc2C(=O)O)c(O)c1)Cc1ccc(O)cc1 (stereo unspecified) | < 4.30
O=C(NC1CCCC1OC(=O)c1cc(O)c(C(=O)c2c(O)cccc2C(=O)O)c(O)c1)c1ccc(O)cc1 (stereo unspecified) | 7.30

Second part, the molecule after the results:

pIC50 | SMILES
4.82 | Cc1ccc(S(=O)(=O)N2CCC[C@@H](OC(=O)c3cc(O)c(C(=O)c4c(O)cccc4C(=O)O)c(O)c3)[C@H](NC(=O)c3ccc(O)cc3)C2)cc1
6.34 | O=C(OC[C@@H](Cc1ccc(O)cc1)NS(=O)(=O)c1ccccc1)c1cc(O)c(C(=O)c2c(O)cccc2C(=O)O)c(O)c1

Target: T3, Protein kinase C eta type (Homo sapiens, UniProt P24723)
Assay: Inhibition of recombinant human Protein kinase C eta
Summary of the method: as §1

T3 sequence (P24723 whole entry): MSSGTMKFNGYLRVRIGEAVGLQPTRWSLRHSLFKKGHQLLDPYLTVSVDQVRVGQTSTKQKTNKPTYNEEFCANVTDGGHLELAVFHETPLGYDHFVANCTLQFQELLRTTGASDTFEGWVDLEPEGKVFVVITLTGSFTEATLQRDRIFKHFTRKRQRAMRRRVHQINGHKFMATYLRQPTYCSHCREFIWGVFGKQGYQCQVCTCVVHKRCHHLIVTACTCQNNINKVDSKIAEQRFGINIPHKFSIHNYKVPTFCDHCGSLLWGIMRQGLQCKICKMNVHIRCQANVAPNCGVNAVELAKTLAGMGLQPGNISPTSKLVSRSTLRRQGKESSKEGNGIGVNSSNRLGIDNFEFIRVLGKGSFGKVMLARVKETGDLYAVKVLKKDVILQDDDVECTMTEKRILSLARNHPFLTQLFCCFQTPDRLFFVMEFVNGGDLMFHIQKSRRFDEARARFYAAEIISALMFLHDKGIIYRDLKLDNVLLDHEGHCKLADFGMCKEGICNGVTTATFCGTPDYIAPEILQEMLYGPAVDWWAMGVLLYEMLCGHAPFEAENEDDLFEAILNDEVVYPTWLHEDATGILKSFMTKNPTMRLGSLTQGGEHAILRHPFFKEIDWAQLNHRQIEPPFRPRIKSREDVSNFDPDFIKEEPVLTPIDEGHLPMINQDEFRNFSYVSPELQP

IC50 | SMILES
3300 nM | O=C(OCC(NS(=O)(=O)c1ccccc1)c1ccc(O)cc1)c1cc(O)c(C(=O)c2c(O)cccc2C(=O)O)c(O)c1 (stereo unspecified)

Target: T3, Protein kinase C eta type
Assay: Evaluated against recombinant human Protein kinase C eta
Summary of the method: as §1

SMILES | pIC50
O=C(NC(COC(=O)c1cc(O)c(C(=O)c2c(O)cccc2C(=O)O)c(O)c1)Cc1ccc(O)cc1)c1ccccc1 (stereo unspecified) | 4.74
CS(=O)(=O)NC(COC(=O)c1cc(O)c(C(=O)c2c(O)cccc2C(=O)O)c(O)c1)Cc1ccc(O)cc1 (stereo unspecified) | 6.41
O=C(NC1CCCC1OC(=O)c1cc(O)c(C(=O)c2c(O)cccc2C(=O)O)c(O)c1)c1ccc(O)cc1 (stereo unspecified) | 9.22
COC(=O)c1cccc(O)c1C(=O)c1c(O)cc(C(=O)OC2CNCC2Cc2ccc(O)cc2)cc1O (stereo unspecified) | 6.30

The next lines start with the values.

pIC50 | SMILES
7.00 | Cc1ccc(S(=O)(=O)N2CCC[C@@H](OC(=O)c3cc(O)c(C(=O)c4c(O)cccc4C(=O)O)c(O)c3)[C@H](NC(=O)c3ccc(O)cc3)C2)cc1
8.52 | O=C(OC[C@@H](Cc1ccc(O)cc1)NS(=O)(=O)c1ccccc1)c1cc(O)c(C(=O)c2c(O)cccc2C(=O)O)c(O)c1

Target: not listed separately
Assay: Evaluated against bovine heart Protein Kinase A (PKA)

SMILES | pIC50
O=C(NC(COC(=O)c1cc(O)c(C(=O)c2c(O)cccc2C(=O)O)c(O)c1)Cc1ccc(O)cc1)c1ccccc1 (stereo unspecified) | < 4.30
O=C(OCC(NS(=O)(=O)c1ccccc1)c1ccc(O)cc1)c1cc(O)c(C(=O)c2c(O)cccc2C(=O)O)c(O)c1 (stereo unspecified) | < 4.30
CS(=O)(=O)NC(COC(=O)c1cc(O)c(C(=O)c2c(O)cccc2C(=O)O)c(O)c1)Cc1ccc(O)cc1 (stereo unspecified) | < 4.30

Next, values leading:

pIC50 | SMILES
< 3.82 | Cc1ccc(S(=O)(=O)N2CCC[C@@H](OC(=O)c3cc(O)c(C(=O)c4c(O)cccc4C(=O)O)c(O)c3)[C@H](NC(=O)c3ccc(O)cc3)C2)cc1
< 4.30 | O=C(OC[C@@H](Cc1ccc(O)cc1)NS(=O)(=O)c1ccccc1)c1cc(O)c(C(=O)c2c(O)cccc2C(=O)O)c(O)c1
